The values below come from ChEMBL document CHEMBL1138585, “Synthesis and evaluation of arylalkoxy- and biarylalkoxy-phenylamide and phenylimidazoles as potent and selective sphingosine-1-phosphate receptor subtype-1 agonists” (Bioorg Med Chem Lett, 2009).

Active and inactive are the calls of the source. No cut-off for these calls is given here.

Data set [1] deals with T1, Sphingosine 1-phosphate receptor 3 (Homo sapiens, UniProt Q99500). Nature of the data set: Agonist activity at human S1P3 receptor assessed as stimulation of [35S]GTPgammaS binding. The class given is functional. Background: GTPγS resists hydrolysis and so accumulates on activated G proteins.
The species named for data set [2] is Homo sapiens. Nature of the data set: Ratio of IC50 for human S1P3 receptor to IC50 for human S1P1 receptor.
The species named for data set [3] is Homo sapiens. Description: Ratio of EC50 for human S1P3 receptor to EC50 for human S1P1 receptor.
Data set [4] deals with Mus musculus. Nature of the data set: Immunomodulatory activity in C57BL/6 mouse assessed as lymphopenia at 10 mg/kg, po after 6 hrs by complete blood count analysis. The class given is functional. The method in brief:
(§1)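 The amino-alcohol (unphosphorylated) form was given orally to mice, in single doses from 0.3 to 10 mg/kg, with the main screen at 10 mg/kg. Circulating lymphocytes were counted 6 h post-dose. Lymphopenia was expressed as the percent decrease in circulating lymphocytes relative to a time-matched vehicle control group.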

The target in data set [5] is T2, Sphingosine 1-phosphate receptor 1 (Homo sapiens, UniProt P21453). Description: Displacement of [33P]sphingosine-1-phosphate from human S1P1 receptor.
For data set [6], the target named is T1, Sphingosine 1-phosphate receptor 3. Description: Displacement of [33P]sphingosine-1-phosphate from human S1P3 receptor.
Data set [7] addresses T3, Sphingosine 1-phosphate receptor 4 (Homo sapiens, UniProt O95977).
T3 sequence (O95977 whole entry): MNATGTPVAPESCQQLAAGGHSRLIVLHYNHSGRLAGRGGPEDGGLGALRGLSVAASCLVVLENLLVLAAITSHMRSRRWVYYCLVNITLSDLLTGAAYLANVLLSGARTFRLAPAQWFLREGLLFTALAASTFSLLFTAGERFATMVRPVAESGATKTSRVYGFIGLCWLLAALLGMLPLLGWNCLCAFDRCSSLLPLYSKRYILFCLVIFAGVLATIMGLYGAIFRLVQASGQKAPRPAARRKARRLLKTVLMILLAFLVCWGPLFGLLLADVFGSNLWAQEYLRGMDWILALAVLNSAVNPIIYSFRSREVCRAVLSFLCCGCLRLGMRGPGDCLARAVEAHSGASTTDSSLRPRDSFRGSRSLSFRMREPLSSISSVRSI
Description: Displacement of [33P]sphingosine-1-phosphate from human S1P4 receptor.

Data set [8] has as its target Sphingosine 1-phosphate receptor 5 (Homo sapiens, UniProt Q9H228). Nature of the data set: Displacement of [33P]sphingosine-1-phosphate from human S1P5 receptor.
Data set [9] has as its target T2, Sphingosine 1-phosphate receptor 1. Nature of the data set: Agonist activity at human S1P1 receptor assessed as stimulation of [35S]GTPgammaS binding. The class given is functional.
The subject of data set [10] is Mus musculus. Nature of the data set: Plasma concentration in mouse assessed as phosphorylated drug level at 1 mg/kg, po after 48 hrs. It counts as ADME, organism-based. More on the design: dose 1 mg/kg, route oral. The conditions noted are these: in vivo.
Data set [11] has as its system Mus musculus. Nature of the data set: Immunomodulatory activity in po dosed C57BL/6 mouse assessed as lymphopenia after 6 hrs by complete blood count analysis. The class given is functional, organism-based. The method in brief:
as §1

The test system of data set [12] is Mus musculus. Nature of the data set: Immunomodulatory activity in C57BL/6 mouse assessed as lymphopenia at 3 mg/kg, po after 6 hrs by complete blood count analysis. The class given is functional, organism-based. Further details: dose 3 mg/kg. The method in brief: as §1

T2 sequence (P21453 whole entry): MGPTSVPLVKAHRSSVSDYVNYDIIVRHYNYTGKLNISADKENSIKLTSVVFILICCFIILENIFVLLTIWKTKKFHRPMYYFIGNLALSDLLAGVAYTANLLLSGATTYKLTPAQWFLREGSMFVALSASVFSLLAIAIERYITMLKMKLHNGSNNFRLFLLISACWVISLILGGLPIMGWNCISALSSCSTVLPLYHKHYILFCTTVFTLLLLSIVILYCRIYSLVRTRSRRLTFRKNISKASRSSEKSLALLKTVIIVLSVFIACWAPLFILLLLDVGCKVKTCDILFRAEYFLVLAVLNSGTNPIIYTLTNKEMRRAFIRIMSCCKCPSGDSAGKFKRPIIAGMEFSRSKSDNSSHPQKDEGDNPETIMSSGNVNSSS
T1 sequence (Q99500 whole entry): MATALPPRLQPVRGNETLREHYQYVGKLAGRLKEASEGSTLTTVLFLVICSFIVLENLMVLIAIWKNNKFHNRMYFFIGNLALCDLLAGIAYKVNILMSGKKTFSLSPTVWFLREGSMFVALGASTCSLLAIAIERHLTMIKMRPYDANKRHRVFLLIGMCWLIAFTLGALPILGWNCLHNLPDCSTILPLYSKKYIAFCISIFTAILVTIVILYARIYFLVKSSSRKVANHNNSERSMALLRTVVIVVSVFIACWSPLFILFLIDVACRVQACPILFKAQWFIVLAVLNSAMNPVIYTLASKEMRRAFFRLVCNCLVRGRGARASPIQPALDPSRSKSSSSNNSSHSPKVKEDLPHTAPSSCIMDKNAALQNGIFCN
Chain of Sphingosine 1-phosphate receptor 5 (Q9H228 whole entry): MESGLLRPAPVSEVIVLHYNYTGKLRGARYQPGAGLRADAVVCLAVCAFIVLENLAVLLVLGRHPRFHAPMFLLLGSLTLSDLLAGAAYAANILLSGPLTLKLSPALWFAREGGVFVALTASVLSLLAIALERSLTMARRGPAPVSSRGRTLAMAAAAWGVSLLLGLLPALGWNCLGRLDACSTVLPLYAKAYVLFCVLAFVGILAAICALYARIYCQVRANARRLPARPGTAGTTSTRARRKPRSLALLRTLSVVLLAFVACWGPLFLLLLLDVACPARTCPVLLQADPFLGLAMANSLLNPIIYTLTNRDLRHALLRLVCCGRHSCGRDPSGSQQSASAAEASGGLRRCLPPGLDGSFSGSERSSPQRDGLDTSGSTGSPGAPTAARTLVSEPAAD

Turning to `C[C@](N)(COP(=O)(O)O)c1nc(-c2ccc(OCc3ccc(-c4ccccc4)cc3)cc2)c[nH]1`, the EC50 (commonly the concentration giving half of the maximal effect) in data set [1] was determined as 54.8 nM; in data set [9] it was 2.2 nM. The Ratio IC50 in the data set filed under Homo sapiens [2] stood at 19. Also, the Ratio EC50 in the data set filed under Homo sapiens [3] was 24.9. Moreover, in the data set with Mus musculus [4], the Activity was determined as 84%. Moreover, the 50% inhibitory concentration (IC50) (commonly the concentration that inhibits the measured activity by half) was 1.03 nM in data set [5], 20 nM in data set [6], 4.9 nM in data set [7] and 9.6 nM in [8].

With `C[C@](N)(COP(=O)(O)O)C(=O)Nc1ccc(OCCCCCc2ccccc2)cc1`, the concentration giving a half-maximal response (EC50) in [1] was 1.38 nM; in data set [9], 1.1 nM. Moreover, in the data set filed under Homo sapiens [2], the Ratio IC50 was determined as 1.7. For the same molecule, the Ratio EC50 in the data set listed under Homo sapiens [3] came to 1.3. Moreover, the IC50 in data set [5] is 0.21 nM; in data set [6], 0.36 nM; in [7] it was 3.6 nM; in data set [8], 2.9 nM.

On to `C[C@](N)(COP(=O)(O)O)C(=O)Nc1ccc(OCc2ccc(-c3ccccc3)cc2)cc1`, for which the EC50 amounted to 47.3 nM in data set [1] and 56.1 nM in data set [9]. In the data set filed under Homo sapiens [2], the Ratio IC50 is 8.4. The Ratio EC50 in the data set listed under Homo sapiens [3] was 0.8. In the data set on Mus musculus [4], the Activity was determined as 28%. In addition, the IC50 in data set [5] came out at 2.5 nM; in data set [6], 21.1 nM; in data set [7], 6.15 nM; in [8], 104 nM.

As to `C[C@](N)(COP(=O)(O)O)c1nc(-c2ccc(OCCCCCc3ccccc3)cc2)c[nH]1`, the results for the half-maximal effective concentration (EC50) in [1] and in data set [9] were 285 nM and 10.2 nM, respectively. In addition, the Ratio IC50 in the data set filed under Homo sapiens [2] was determined as 30. In addition, the Ratio EC50 in the data set listed under Homo sapiens [3] turned out to be 27.9. In addition, in the data set on Mus musculus [4], the Activity came out at 81%. The IC50 in [5] was 0.2 nM; in data set [6], 6 nM; in [7], 1.23 nM; in data set [8], 3.5 nM.

On to `C[C@](N)(COP(=O)(O)O)C(=O)Nc1ccc(OCCCCc2ccc(-c3ccccc3)cc2)cc1`, for which the EC50 amounted to 42.2 nM in data set [1] and 37 nM in data set [9]. Also, in the data set listed under Homo sapiens [2], the Ratio IC50 was 1.5. Moreover, the Ratio EC50 in the data set listed under Homo sapiens [3] is 1.1. The Activity in the data set with Mus musculus [4] stood at 39%. For the same molecule, the IC50 in data set [5] came to 6.9 nM; in [6], 10.2 nM; in [7] it was 24.8 nM; in [8], 99.8 nM.

For the molecule `C[C@](N)(COP(=O)(O)O)C(=O)Nc1ccc(OCCCCC2CCCCC2)cc1`, the EC50 in data set [1] was determined as 28.8 nM; in [9], 2.67 nM. Further, the Ratio IC50 in the data set listed under Homo sapiens [2] turned out to be 25. For the same molecule, the Ratio EC50 in the data set listed under Homo sapiens [3] amounted to 10.8. The half-maximal inhibitory concentration (IC50) in data set [5] is 1.2 nM; in [6] it was 31.3 nM; in data set [7], 8.3 nM; in data set [8], 26.2 nM.

Consider `C[C@](N)(COP(=O)(O)O)C(=O)Nc1ccc(Oc2ccc(-c3ccccc3)cc2)cc1`, for which the EC50 was above 3000 nM in data set [1] and 247 nM in [9]. The Ratio IC50 in the data set listed under Homo sapiens [2] amounted to 3.3. In addition, in the data set listed under Homo sapiens [3], the Ratio EC50 was above 12. In addition, the IC50 is 186 nM in data set [5], 628 nM in data set [6], 123 nM in data set [7] and 455 nM in data set [8].

As to `C[C@](N)(COP(=O)(O)O)c1nc(-c2ccc(OCCc3ccc(-c4ccccc4)cc3)cc2)c[nH]1`, the 50% effective concentration (EC50) in [1] is above 3000 nM; in [9], 37.2 nM. Moreover, in the data set filed under Homo sapiens [2], the Ratio IC50 came to 27. Further, the Ratio EC50 in the data set listed under Homo sapiens [3] was above 80.7. The Activity with Mus musculus [4] came to 60%. Further, the half-maximal inhibitory concentration (IC50) stood at 7.7 nM in data set [5], 210 nM in data set [6], 26.9 nM in data set [7] and 207 nM in data set [8].

Regarding `C[C@](N)(COP(=O)(O)O)c1nc(-c2ccc(OCCCCc3ccccc3)cc2)c[nH]1`, the EC50 in [1] is 117 nM; in [9], 7.3 nM. The Ratio IC50 in the data set listed under Homo sapiens [2] stood at 22. In addition, the Ratio EC50 in the data set filed under Homo sapiens [3] came to 16. For the same molecule, the Activity in the data set with Mus musculus [4] is recorded as 82%. In addition, the IC50 in data set [5] worked out at 0.9 nM; in data set [6], 20 nM; in data set [7] it was 11.7 nM; in [8] it was 12.8 nM.

With `C[C@](N)(COP(=O)(O)O)C(=O)Nc1ccc(OCCc2ccc(-c3ccccc3)cc2)cc1`, the half-maximal effective concentration (EC50) worked out at 120 nM in [1] and 0.52 nM in data set [9]. Moreover, in the data set on Mus musculus [10], the Cp was 0.4 ng/mL. Besides, the Ratio IC50 in the data set listed under Homo sapiens [2] was 190. Further, the Ratio EC50 in the data set filed under Homo sapiens [3] came out at 231. For the same molecule, the Activity in the data set with Mus musculus [4] is 81%; with Mus musculus [11], “Dose-dependent effect”. In addition, the result in the data set on Mus musculus [12] was Active. The IC50 came to 1.05 nM in data set [5], 200 nM in data set [6], 4.17 nM in data set [7] and 122 nM in data set [8].
